Fh CTSL1 inh: blocks F. hepatica cathepsin L1 in PFM18AAP counter-screen | recombinant F. hepatica cathepsin L1, Z-Leu-Arg-MCA fluorescence | inhibition, % at 5.96 µM | actives 0.49% (n = 300,000) | AID 1906;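 active = inhibition above the mean of all tested compounds plus 3 SD, set per screening campaign, cut at about 17% in these data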;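 note: 0% = plate median of test compound wells and 100% = 1 µM Z-Phe-Ala-diazomethylketone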
PP1 inh: blocks human PP1-alpha phosphatase, a PP5 counter-screen | AID 2235 | P62136 | actives 0.9% (n = 320,000) | purified PP1alpha, OMFP fluorescence | inhibition, % at 6.7 µM;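 active = inhibition above the mean inhibition of all tested compounds plus 3 SD, computed separately for each screening campaign, cut at about 15% in these data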
Target sequence (P62136 whole entry, looked up): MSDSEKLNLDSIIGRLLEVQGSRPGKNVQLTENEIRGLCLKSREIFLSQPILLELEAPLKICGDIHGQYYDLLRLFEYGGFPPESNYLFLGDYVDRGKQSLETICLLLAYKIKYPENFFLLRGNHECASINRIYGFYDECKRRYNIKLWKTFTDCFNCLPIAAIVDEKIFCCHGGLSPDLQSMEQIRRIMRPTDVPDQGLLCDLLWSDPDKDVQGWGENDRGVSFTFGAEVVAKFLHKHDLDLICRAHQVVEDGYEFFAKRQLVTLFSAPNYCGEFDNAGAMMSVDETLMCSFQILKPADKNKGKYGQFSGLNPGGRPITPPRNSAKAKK
Myeloid diff 2: compounds promoting myeloid differentiation; ER-HoxA9 myeloid progenitors, lysozyme-GFP differentiation, flow cytometry; calls only at 10 µM; actives 1% (n = 360,000);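 active = normalized GFP-positive differentiation at or above the plate's own cutoff, the solvent-only control mean plus 3 SD; inconclusive = no clear call, values can overlap the other calls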;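 note: cells exposed to compound for four days before flow analysis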
HCV core dimer: blocks dimerization of HCV core protein | TR-FRET GST/Flag-core106 dimerization, 1536-well | inhibition, % at 5 µM | actives 0.33% (n = 300,000) | AID 1899;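 active = inhibition above the mean of all tested compounds plus 3 SD, set per screening campaign, cut at about 45% in these data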
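Assay system: Tagged HCV core106 pair (GST and Flag) | Buffer or medium: KF-containing HEPES buffer, pH 7.45, DTT, CHAPS, BSA | Also added: Eu donor and XL665 acceptor anti-tag antibodies | Dosing: One concentration, 5 µM, in 0.5% DMSO | Timing: 4 h at 22.5 °C | Technique: TR-FRET 671 and 617 nm emission | Repeats: Singlicate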
NadD inh: blocks S. aureus nicotinate mononucleotide adenylyltransferase; actives 0.78% (n = 360,000); purified NadD enzyme, colorimetric absorbance read-out; inhibition, % at 20 µM; in the data active = inhibition above about 26%
PP5 inh: PP5 (human) phosphatase inhibition; P53041; purified PP5c, OMFP substrate fluorescence; inhibition, % at 6.7 µM; actives 0.18% (n = 320,000); AID 1987;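 active = inhibition above the campaign's mean inhibition across all tested compounds plus 3 SD, cut at about 9.5% in these data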;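 note: 0% = DMSO only and 100% = 100 µM cantharidin control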
NadD inh conf: confirmation of Staphylococcus aureus NadD inhibitors. shares compounds with NadD inh. purified S. aureus NadD, colorimetric enzyme assay. inhibition, % at 20 µM. actives 13% (n = 2,000); in the data active = inhibition mostly above about 42%, no sharp cut-off; inactive = mostly below about 42%
* hit, by the source's call; i = inactive; ? = inconclusive; nt = no result given; + = active, no number; ! = a repeat was not active. An excerpt weighted towards active compounds, which were near 3.1% of everything screened.

SMILES	Fh CTSL1 inh	PP1 inh	Myeloid diff 2	HCV core dimer	NadD inh	PP5 inh	NadD inh conf
CC(C)(C)OC(=O)COc1cc(F)ccc1[N+](=O)[O-]	1	6	i	0	0	1	nt
Clc1ccc(Cn2cnc3ccccc32)cc1	-2	-1	i	-6	4	3	nt
O=S(=O)(Nc1cccc(-c2ccc(N3CCCCCC3)nn2)c1)c1ccccc1Cl	2	17*	i	26	50*	7	36
C/C=C\C(=O)Nc1cccc(C2=NOC3(C2)C[C@@H](C(N)=O)N(C(=O)CC(c2ccccc2)c2ccccc2)C3)c1 (stereo partly drawn)	4	0	i	16	10	4	nt
CCNc1ccc(Br)cc(C(=O)/C=C/c2ccc3c(c2)OCO3)c1=O	-1	4	i	58*	52*	0	25
O=C(Nc1ccc(F)cc1)c1nc2c(nnn2Cc2cccc3ccccc23)c(=O)[nH]1	5	12	i	18	33*	0	20
NC(=S)NN=Cc1ccc(-c2ccc(S(=O)(=O)Nc3ncccn3)cc2)o1	nt	nt	i	nt	20	nt	nt
S=C(Nc1ccc(Oc2ccc(NC(=S)NC3CCCCC3)cc2)cc1)NC1CCCCC1	1	10	?	37	35*	1	31
Cc1ccccc1S(=O)(=O)NC(=NCc1ccc(F)cc1)c1ccccc1	nt	nt	i	nt	-4	nt	nt
Nc1c(C(=O)O)sc2nc(-c3ccc(F)cc3)cc(-c3ccccc3)c12	4	9	i	16	37*	2	29
Brc1ccc(-c2noc(COc3ccc4c(c3)CCC4)n2)o1	-5	-3	i	2	2	0	nt
CCN(CC)c1ccc(S(=O)(=O)Nc2cc(Cl)ccc2Cl)cc1NC(=S)NC(=O)C1CCCC1	0	15*	i	34	31*	2	15
COC(=O)c1ccc(C23CC4(C2)[C@H](CN(CC2CCCCC2)[C@@H]4c2ccccc2)C3c2ccc(Cl)nc2)cc1 (stereo partly drawn)	7	8	i	-10	35*	1	9
Cc1cc(C)cc(NC(=O)C(OC(=O)c2ccc(NC(=O)CC#N)cc2)c2ccccc2)c1 (stereo not drawn)	-4	14	i	39	40*	3	45*
COc1ccc(-c2csc(NC(=O)c3cc(-c4cccs4)nc4ccccc34)n2)c(OC)c1	-3	-3	i	4	34*	-6	10
O=C1/C(=C\c2ccc3c(c2)OCO3)CCC/C1=C/c1ccc2c(c1)OCO2	-1	2	i	13	-1	2	nt
C[C@H](O)[C@@H]1C(=O)N2CCc3ccc(-c4ccccc4)cc3[C@@H]2C[C@@H]1N(C)C(=O)c1ccc(C#N)cc1	nt	nt	i	nt	-3	nt	nt
COc1ccc(-c2cc(C(=O)N3CCN(c4ncccn4)CC3)c3ccccc3n2)c(OC)c1	1	2	i	9	1	2	nt
O=C(NNC(=S)NC(=O)c1sc2ccccc2c1Cl)c1ccc(Cl)cc1	-2	2	i	15	36*	2	13
O=C(c1cc(-c2cccs2)nn1-c1ccccc1)N1CCN(S(=O)(=O)c2ccccc2)CC1	2	9	i	7	8	1	nt
COc1ccc2nc3sc(C(=O)NCCCN4CCc5ccccc5C4)cc3cc2c1	6	7	i	-13	30*	-4	9
Cc1cnc(C=NNC(N)=S)c2cccc(N)c12	nt	nt	nt	nt	61*	nt	9
COc1ccccc1/C=C/C=C1N=C(/C=C/c2ccc(Cl)cc2)OC/1=O	1	4	i	43	32*	3	-3
Cc1ccc2nc(NNC(=O)c3ccc4c(c3)OCCO4)sc2c1	0	-3	i	-1	2	0	nt
CCOC(=O)c1sc(NC(=O)c2cc3n(n2)C(C(F)(F)F)CC(c2cccs2)N3)c(C(=O)OCC)c1C (stereo not drawn)	0	-2	i	2	30*	2	3
SMILES	Fh CTSL1 inh	PP1 inh	Myeloid diff 2	HCV core dimer	NadD inh	PP5 inh	NadD inh conf
O=C(O)CC/C(=C\c1cccc(NC(=O)c2ccccc2Cl)c1)c1nc2ccccc2s1	3	4	i	12	30*	3	38
O=C1CC(/C=C/c2ccc(Cl)cc2)=Nc2ccccc2N1	3	3	i	7	33*	0	7
Cc1cc(C)n2nc(C(=O)Nc3ccc4c(c3)OCCO4)nc2n1	nt	-2	i	nt	-2	3	nt
COCCn1c(-c2ccc(-c3ccc([N+](=O)[O-])cc3Br)o2)nc2c1c(=O)[nH]c(=O)n2CC(C)C	10	8	+	27	44*	1	6
Cc1ccc(C)c(S(=O)(=O)N2CCCN(C)CC2)c1	4	1	i	-7	3	-1	nt
CN(C)c1ccc(/C=N\NC(=S)SCN2C(=O)C3CCC(C)(C2=O)C3(C)C)cc1 (stereo not drawn)	4	-1	i	36	29*	1	17
Cc1ccc(CNC(=O)c2cc3c(=O)n4ccccc4nc3n(CC3CCCO3)c2=N)cc1 (stereo not drawn)	2	-2	i	12	3	-2	nt
Cc1ccc(NC(=O)COc2ccc(/C=C3/SC(=Nc4ccccc4)N(Cc4cccnc4)C3=O)cc2)cc1	-1	4	i	13	40*	3	3
Cc1ccc(Nc2nnc(SCC(O)=C(C#N)c3nc4ccccc4[nH]3)s2)c(C)c1	nt	nt	i	nt	31*	nt	60*
O=C(O)c1ccccc1-c1ccccc1C(=O)Nc1ccc(F)cc1	-1	2	i	-2	-2	1	nt
O=c1oc2ccccc2c2oc3cc(O)c(O)cc3c12	5	0	i	5	3	4	nt
Cc1ccc(S(=O)(=O)N2CCN(C(=O)c3ccc(Br)o3)CC2)c(C)c1	-1	-3	i	6	0	0	nt
CN(C)/C=C1/Sc2ccccc2C1=O	5	-1	i	-1	7	1	nt
O=C(Nc1ccccc1Cl)c1cc(C2CCCN(C(=O)c3cccs3)C2)on1 (stereo not drawn)	nt	nt	i	nt	-6	nt	nt
CCOc1c2ccc(C(=O)NCCCCc3ccccc3)cc2nn1C	6	-1	i	-7	-4	-1	nt

From PubChem
